Laboratory results reported in publication PMC2574667 (Journal of Medicinal Chemistry, 2008).
“Also recorded” adds a separate entry of the source. Like-named read-outs stand apart in the source and are kept apart here.

What was measured:
[1] = type: physicochemical
Procedure, shortened: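 Hydrolysis at 37 °C was run in 0.1 M phosphate pH 7.4 or 0.05 M citrate pH 3.8–4.6, in light-protected sealed bottles. Daily aliquots were scanned 200–400 nm for up to 11 days. First-order k came from ln(At − Ainf) versus time, with Ainf extrapolated when the reaction was incomplete. Runs in 1.0 M NaOH were followed directly in a thermostated spectrophotometer cell. Other media: NaOH, glycine/NaOH pH 10, phosphate pH 8.1.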

[2] = first order in hydroxide ion; cited from earlier work
Nitrite accumulation = type: physicochemical; details: 37 °C; for nitrite recovery: 24 h incubation, PBS and cell culture medium containing 2.5% fetal calf serum
Procedure, shortened: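 Compound at 0.25–1 mM was incubated 24 h at 37 °C, without cells, in PBS or in RPMI containing 2.5% fetal calf serum. NO release was estimated as accumulated nitrite by Griess assay. Solutions assayed immediately after dissolution served as the zero point.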

[3] = tested on: N-acetylglucosaminidase from jack bean; assay: Glycosidase-induced hydrolysis, jack bean enzyme; type: biochemical; details: 37 °C; for k, first order rate constant of enzymatic hydrolysis: JB enzyme 0.11 units/mL, 0.1 M phosphate pH 7.4, ultraviolet spectrophotometry
Procedure, shortened: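 Jack bean β-N-acetylglucosaminidase (0.11 units/mL) was incubated with substrate (0.09–0.16 mM initial) at 37 °C in 0.1 M phosphate, pH 7.4, with 0.05 mM DTPA. NO was detected by chemiluminescence until evolution ceased, and the trace was integrated per mole of compound. Nitrite in the remaining solution was measured by Griess. First-order rate constants came from UV absorbance at 227 or 256 nm. Enzyme activity was checked with PNP-NAG at 25 °C.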

[4] = tested on: intracellular L. major amastigotes; assay: Assay for leishmanicidal activity in infected macrophages; type: cell-based, Leishmania major; details: 125 or 250 µM, up to 72 h, macrophages from iNOS-deficient mice
Procedure, shortened: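 Macrophages were thioglycolate-elicited from the peritoneum of C57BL/6 iNOS-deficient mice, harvested 4 days after ip thioglycolate, and plated at 3 × 10^5/well in RPMI-1640 with 2.5% or 5% FBS. They were infected 4 h at 5:1 with lesion-derived MHOM/IL/81/FE/BNI amastigotes, then treated 72 h with medium and compound refreshed at 24 and 48 h. Diff-Quick counts at 0, 48 and 72 h gave parasites per 100 macrophages, as mean ±SD.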

[5] = tested on: peritoneal exudate macrophages from iNOS-deficient mice; assay: Nitrite accumulation; type: cell-based; details: 0.25 mM, medium with 2.5% fetal calf serum, iNOS^−/− mouse macrophages, 24 h
Procedure, shortened: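 Peritoneal exudate macrophages from iNOS-deficient mice were cultured 24 h at 37 °C in RPMI containing 2.5% fetal calf serum with 0.25 mM compound, alongside cell-free medium and PBS. Supernatants were harvested and cumulative NO was estimated as nitrite by Griess assay. Further runs used 125 or 250 µM with 0–5% FCS.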

[6] = target: N-acetylglucosaminidase from human placenta (Homo sapiens, UniProt P07686); assay: Glycosidase-induced hydrolysis, human placenta enzyme; type: biochemical; details: HP enzyme 0.044 units/mL, 37 °C, 0.1 M phosphate pH 7.4; ultraviolet spectrophotometry
[7] = tested on: peritoneal exudate macrophages from iNOS-deficient mice; assay: Viability of macrophage monolayers; type: cell-based, mouse; details: concentrations tested (125 or 250 µM); trypan blue staining, MTT assay
Procedure, shortened: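 Infected macrophage monolayers from iNOS-deficient mice were exposed to compound at 125 or 250 µM. Viability was checked by microscopy with trypan blue staining of dead cells. Mitochondrial activity of the whole monolayer was read photometrically as MTT reduction to formazan, in triplicate.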

[8] = phosphate buffer, pH 7.4, half-life pH 7.4, 0.1 M phosphate pH 7.4, 37 °C

Chain of N-acetylglucosaminidase from human placenta (P07686 122-311 limits assumed): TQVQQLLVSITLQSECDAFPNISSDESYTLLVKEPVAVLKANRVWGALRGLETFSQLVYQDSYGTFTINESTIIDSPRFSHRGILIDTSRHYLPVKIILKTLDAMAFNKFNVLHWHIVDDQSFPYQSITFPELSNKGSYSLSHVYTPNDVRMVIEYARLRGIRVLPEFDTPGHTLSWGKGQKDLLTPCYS
Chain of N-acetylglucosaminidase from human placenta (P07686 315-556 limits assumed): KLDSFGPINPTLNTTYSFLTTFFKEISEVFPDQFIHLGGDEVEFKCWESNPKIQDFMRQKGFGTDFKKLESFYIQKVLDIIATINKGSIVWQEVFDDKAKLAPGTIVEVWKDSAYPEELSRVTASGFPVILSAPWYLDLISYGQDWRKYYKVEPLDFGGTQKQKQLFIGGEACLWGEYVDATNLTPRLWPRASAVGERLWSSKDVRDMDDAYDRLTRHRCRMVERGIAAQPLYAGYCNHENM

**Q.** What does the source list for `CCN(CC)/[N+]([O-])=N/O[C@@H]1O[C@H](CO)[C@@H](O)[C@H](O)[C@H]1O` [3a]?
**A.** half-life [1, 8]: > 240 h; rate constant kOH^– of base-induced hydrolysis [2]: 0.0053 M⁻¹ s⁻¹

**Q.** What does the source list for `CCN(CC)/[N+]([O-])=N/O[C@H]1O[C@H](CO)[C@@H](O)[C@H](O)[C@@H]1O` [5a, O^2-(α-D-Mannopyranosyl) 1-(N, N-Diethylamino)diazen-1-ium-1,2-diolate]?
**A.** half-life ([1]; citrate buffer, pH 4.6, half-life pH 4.6, 0.05 M citrate pH 4.6, 37 °C): > 240 h; nitrite recovery (Nitrite accumulation): little or no nitrite; NO generation on incubation with N-acetylglucosaminidase ([3]; parallel incubation to 9a): Negligible NO generation; effect on number of intracellular L. major parasites [4]: borderline significance

**Q.** Which “effect on number of intracellular L. major parasites” value (“effect on number” for short) [4] does the source give for `[O-][N+](=NO[C@H]1O[C@H](CO)[C@@H](O)[C@H](O)[C@@H]1O)N1CCCC1` [5b, O^2-(α-D-Mannopyranosyl) 1-(Pyrrolidin-1-yl)diazen-1-ium-1,2-diolate] here?
**A.** Its value is “only one of the mannosides (5a) showed any activity”.

**Q.** Which “effect on number” value [4] does the source give for `CCN(CC)/[N+]([O-])=N/O[C@@H]1O[C@@H](C)[C@@H](O)[C@@H](O)[C@@H]1O` [7a, O^2-(β-L-Fucopyranosyl) 1-(N,N-Diethylamino)diazen-1-ium-1,2-diolate] here?
**A.** The value was “Neither of the fucose derivatives had any perceivable effect”.

**Q.** For `C[C@@H]1O[C@H](ON=[N+]([O-])N(C)C)[C@@H](O)[C@H](O)[C@@H]1O` [7c, O^2-(β-L-Fucopyranosyl) 1-(N,N-Dimethylamino)diazen-1-ium-1,2-diolate], which “effect on number” value [4] is on record?
**A.** Its value is “Neither of the fucose derivatives had any perceivable effect”.

**Q.** Which “increase in hydrolysis rate relative to 9b” value ([1]; pH 7.4 phosphate buffer) does the source give for `CCN(CC)/[N+]([O-])=N/O[C@@H]1O[C@H](CO)[C@@H](O)[C@H](O)[C@H]1NC(C)=O` [9a, O^2-(N-Acetyl-β-D-glucosaminyl) 1-(N,N-Diethylamino)diazen-1-ium-1,2-diolate] here?
**A.** Its value is > 20 fold.

**Q.** And the half-life [1, 8]?
**A.** The half-life was ~12 h.

**Q.** What about the nitrite recovery (Nitrite accumulation) of the same molecule?
**A.** Its nitrite recovery is 10−20%.

**Q.** What about the “increase of nitrite yield by macrophages” value [5] of the same molecule?
**A.** The value was “approximately doubled”.

**Q.** And the “k, first order rate constant of enzymatic hydrolysis” value [3]?
**A.** Its value is 0.00062 s⁻¹.

**Q.** What about the “k, first order rate constant of enzymatic hydrolysis” value [6] of the same molecule?
**A.** The value was 0.00041 s⁻¹.

**Q.** And the “effect on number” value [4]?
**A.** Its value is “highly significant decrease; also recorded: decidedly antileishmanial”.

**Q.** And the “toxicity to the macrophage host cells” value [7]?
**A.** The value was “no observable toxicity”.

**Q.** Which results are given for `CC(=O)N[C@H]1[C@H](O/N=[N+](\[O-])N2CCCC2)O[C@H](CO)[C@@H](O)[C@@H]1O` [9b, O^2-(β-D-N-Acetylglucosaminyl) 1-(Pyrrolidin-1-yl)diazen-1-ium-1,2-diolate]?
**A.** hydrolysis in PBS relative to 9a (Nitrite accumulation; PBS, nitrite yield, 24 h): more than an order of magnitude slower; k, first order rate constant of enzymatic hydrolysis [3]: 0.00031 s⁻¹; k, first order rate constant of enzymatic hydrolysis [6]: 0.00036 s⁻¹; effect on number of intracellular L. major parasites [4]: highly significant decrease; also recorded: decidedly antileishmanial; toxicity to the macrophage host cells [7]: no observable toxicity

**Q.** Which half-life [1, 8] does the source give for `CCN(CC)/[N+]([O-])=N/O[C@H]1C[C@@H](O)[C@H](O)[C@@H](CO)O1` [11a, O^2-[2-Deoxy-β-D-glucopyranosyl] 1-(N,N-Diethylamino)diazen-1-ium-1,2-diolate] here?
**A.** The half-life was ~12 h.

**Q.** With `O=NO` [Nitrite ion] as the molecule, how does the “effect on number” value [4] read?
**A.** The value was “devoid of antileishmanial activity”.

**Q.** With `CCN(CC)/[N+]([O-])=N\OC1CCCCO1` (centres unmarked) [compound 12, O^2-Tetrahydropyran-2-yl 1-(N,N-Diethylamino)diazen-1-ium-1,2-diolate] as the molecule, how does the hydrolysis time ([1]; all pH values studied, 37 °C) read?
**A.** Its hydrolysis time is “within minutes”.

**Q.** Which “effect on number” value [4] does the source give for `COC(=O)CCC(=O)NO[C@@H]1O[C@H](CO)[C@@H](O)[C@H](O)[C@H]1NC(C)=O` [compound 13, N-(β-D-N′-Acetylglucosaminyloxy)succinamate O-Methyl Ester, reference compound] here?
**A.** Its value is “did not have any effect”.
